Mot1-301 SUMO = SUMOylation pathway inhibition by Mot1-301 growth rescue; 1% of 320,000 active; S. cerevisiae Mot1-301 growth rescue, ATP luminescence, 38.5C; percent above DMSO median, 100 means doubled; AID 2716; growth rescue, % at 18.8 µM;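 active means every valid replicate shows activation above 250% relative to neutral control wells; inactive means the rest, any valid replicate at or below 250%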;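 further: OY570 slx delta 5 strain wells were the positive control but not used for scaling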
hERG protect = shields human hERG channel from block by proarrhythmic agents; Q12809; CHO-hERG, FluxOR thallium flux, dofetilide IC70 present; activation (rescue from dofetilide block), less the hit threshold, % at 10 µM; 0.51% of 310,000 active;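 active means activation above the mean of controls blocked by dofetilide plus 5 SD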;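 further: thallium influx through hERG after potassium depolarization seen as dye fluorescence rise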
Cl transport mod = modulates chloride dependent transport by human KCC2; Q9H2X9; KCC2 cells, thallium flux FluoZin-2 fluorescence; B-score of Tl+ flux slope (higher = more flux/activation; lower = inhibition) at 10 µM; 2.2% of 190,000 active;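 active means thallium flux slope and its plate-corrected score both differing from the plate sample mean at a set confidence after two filtering rounds, in either direction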;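 further: slope of fluorescence scaled to starting intensity during 10 to 20 s after thallium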
KCNQ1 act = potentiates or activates the human KCNQ1 potassium channel. CHO-K1 KCNQ1, thallium flux FluxOR fluorescence; hits give high values. B-score at 10 µM. 0.35% of 310,000 active;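 active means fluorescence ratio B-score, a plate-corrected score, at least three library SD, with initial intensity B-score within 5 SD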
Target sequence (P51787 whole entry, looked up): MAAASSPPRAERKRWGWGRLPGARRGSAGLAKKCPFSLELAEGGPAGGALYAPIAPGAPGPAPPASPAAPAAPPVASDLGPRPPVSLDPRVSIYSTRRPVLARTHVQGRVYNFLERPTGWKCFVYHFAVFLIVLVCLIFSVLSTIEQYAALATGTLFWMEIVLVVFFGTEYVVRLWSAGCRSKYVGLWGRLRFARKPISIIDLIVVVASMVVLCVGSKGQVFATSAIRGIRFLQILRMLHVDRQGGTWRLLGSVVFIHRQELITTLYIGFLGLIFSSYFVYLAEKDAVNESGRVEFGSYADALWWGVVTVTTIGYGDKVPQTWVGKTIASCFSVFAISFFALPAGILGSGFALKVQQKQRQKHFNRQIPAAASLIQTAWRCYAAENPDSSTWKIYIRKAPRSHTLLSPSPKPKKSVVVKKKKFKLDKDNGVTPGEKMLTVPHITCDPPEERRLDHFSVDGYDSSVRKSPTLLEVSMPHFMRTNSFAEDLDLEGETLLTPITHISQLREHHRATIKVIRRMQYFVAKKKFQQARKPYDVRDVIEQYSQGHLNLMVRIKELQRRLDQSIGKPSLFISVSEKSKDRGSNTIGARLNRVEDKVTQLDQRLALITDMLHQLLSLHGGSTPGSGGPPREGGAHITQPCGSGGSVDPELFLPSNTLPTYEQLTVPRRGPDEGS
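assay system = KCNQ1-transfected CHO-K1 cells | medium = assay buffer with matched DMSO | probe or stimulus = depolarizing K+/Tl+ stimulus, K2SO4 and Tl2SO4 each 12.5 mM in 5x stock | dosing = single dose | incubation = dye 90 min, compound 20 min, room temperature | detection = kinetic FluxOR fluorescence, 10 s baseline plus 110 s post-stimulus | evaluation = ratio B score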
KCNQ1 block = human KCNQ1 channel inhibition; P51787; CHO-K1 KCNQ1, FluxOR thallium flux fluorescence; hits give high values; B-score at 10 µM; 1.3% of 310,000 active; AID 2642;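 active means compounds whose thallium flux B-score, printed positive for inhibition, exceeds three library SD while starting fluorescence stays within three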;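 further: channel opened by potassium depolarization with thallium stimulus after 20 min compound exposure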
AI-2 QS mod = modulators of Vibrio harveyi AI-2 quorum sensing system. Vibrio harveyi JMH597 AI-2 luminescence/OD600 ratio, 9 h; hits give low values; strain lacks LuxN and CqsS sensors; 0 = neutral-control median. activity change, % at 7.5 µM. 0.4% of 300,000 active. AID 2094; in the data active means activity change below about -75%, passing the limit was not always enough; inconclusive means no clear call, values can overlap the other calls;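 further: luminescence divided by OD600 gain over 9 h not by final OD600 alone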
JMH597 growth rt = retest: inhibitors of Vibrio harveyi JMH597 growth; OD600 absorbance, 9 h; lacks LuxN and CqsS sensors; 1% of 750 active; AID 2726; shares compounds with AI-2 QS mod; growth inhibition, % at 7.5 µM;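 active means every replicate shows growth inhibition above 50%; inconclusive means at least half, but not all, replicates pass that cutoff; inactive means fewer than half of replicates pass it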
BB721 const-QS lum = retest counter-screen: luminescence loss in constitutive-on quorum sensing strain BB721; 95% of 750 active; inhibition, % at 7.5 µM; shares compounds with AI-2 QS mod; Vibrio harveyi BB721 luminescence, 9 h; AID 2727;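 active means inhibition above about 80% in every replicate, not just on average, limit read from the data; inconclusive means at least half of replicates past the limit, but not all; inactive means fewer than half of replicates past the limit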
BB721 growth rt = retest Vibrio harveyi BB721 growth inhibition. shares compounds with AI-2 QS mod. OD600 absorbance, 9 h. growth inhibition, % at 7.5 µM. 3% of 750 active. AID 2728;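 active means every replicate shows growth inhibition above 50%; inconclusive means at least half but not all replicates above 50% inhibition; inactive means under half of replicates above 50% inhibition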
JMH597 AI-2 mod = Vibrio harveyi AI-2 signaling luminescence modulation – JMH597 strain, confirmation; Vibrio harveyi JMH597 AI-2 quorum sensing luminescence, 9 h; luxN and CqsS knockout, AI-2 only; shares compounds with AI-2 QS mod; AID 2736; inhibition, % at 7.5 µM; 97% of 750 active;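 active means every replicate shows more than 75% inhibition of signal versus neutral control wells; inconclusive means half to three quarters of replicates exceed 75% inhibition; inactive means fewer than half of replicates exceed 75% inhibition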
Starred values were filed as active, the others as inactive; i = inactive; ? = inconclusive; · = no result given. Compounds with a hit are over-represented: about 4.2% of the library has one in this group of screens.

SMILES	Mot1-301 SUMO	hERG protect	Cl transport mod	KCNQ1 act	KCNQ1 block	AI-2 QS mod	JMH597 growth rt	BB721 const-QS lum	BB721 growth rt	JMH597 AI-2 mod
Cc1cc(C)cc(OCC(=O)O/N=C(\N)c2cccnc2)c1	·	-9	i	i	i	-96*	0	98*	-32	98*
CN(C)CCNc1cnn(-c2ccccc2)c(=O)c1Cl	-7	-5	0.1	i	i	12	·	·	·	·
O=C(c1cc2cc(Cl)ccc2[nH]1)N1CCN(Cc2ccc3c(c2)OCO3)CC1	59	-8	·	i	i	-94*	18	98*	-98	99*
Cc1cccc(-c2noc(CNC(=O)c3ccco3)n2)c1	92	-2	·	i	i	-94*	8	99*	29	99*
O=c1[nH]nc(-c2ccccc2)c2ccccc12	-8	-18	0.16	i	i	9	·	·	·	·
O=C(O)c1ccc(Nc2cc(Cl)c3nonc3c2[N+](=O)[O-])cc1	131	-8	-0.7	i	i	-3	·	·	·	·
CCC(C)(C)C1CCc2[nH]nc(C(=O)NCCCNC(=O)OC(C)(C)C)c2C1 (stereo not given)	-12	·	·	·	·	·	·	·	·	·
COc1ccc(C2/C=C\CN(C(=O)CC(C)(C)C)CC(=O)N2Cc2ccc(F)cc2)cc1 (stereo not given)	-6	-13	-2.4	i	i	15	·	·	·	·
c1ccc(CSc2nnc(-c3cccs3)o2)cc1	9	-2	-1.1	i	i	-90*	-1	97*	-10	98*
CCc1nc2ccccc2n1CCC(C)C	91	-4	0.66	i	i	14	·	·	·	·
COc1ccc(OCC(=O)Nc2ccc(S(=O)(=O)Nc3cc(C)on3)cc2)cc1	-6	-11	·	i	i	-84*	-9	91*	20	92*
O=C(Cn1nnc2ccccc21)Nc1ccc([N+](=O)[O-])cc1	248	-10	-0.99	i	i	-92*	-21	99*	-35	99*
COc1ccc(NS(=O)(=O)c2csc(C(=O)N3CCCC3)c2)cc1	4	-8	·	i	i	25	·	·	·	·
COc1ccc(CC(=O)Nc2ccc(S(=O)(=O)Nc3ncccn3)cc2)cc1	-19	-11	0.54	i	i	-91*	0	93*	21	96*
c1ccc(-c2ccc(-c3cnc4n3CCCCC4)cc2)cc1	20	-10	·	i	i	-86*	-5	84*	-22	90*
Cc1ccc(C(=O)Nc2ncc(C)s2)o1	-12	-4	·	i	i	·	·	·	·	·
O=C(Cc1nc2ccccc2[nH]c1=O)c1ccccc1	·	-15	0.03	i	i	·	·	·	·	·
COc1ccc(NC(=O)C2CSC(C)(C)N2C=O)cc1 (stereo not given)	-1	-1	-0.23	i	i	-89*	12	96*	1	97*
O=C(c1cc(F)ccc1F)C1CCCN(C(=O)c2ccc(F)cc2Cl)C1 (stereo not given)	-1	-11	·	i	i	17	·	·	·	·
Cc1cccc(OCC(=O)O/N=C(\N)c2ccccn2)c1	-3	-12	-0.64	i	i	-91*	-1	93*	0	96*
CC(C)(C)c1nc(SCC(=O)NNC(=O)c2ccccc2)c2ccccc2n1	-10	-5	·	i	i	7	·	·	·	·
O=C(CCC(=O)c1cccs1)NNC(=O)c1ccccc1O	-14	-12	·	i	i	12	·	·	·	·
